Measured values taken from ChEMBL document CHEMBL4052615, “Discovery of 4-amino-3-arylsulfoquinolines, a novel non-acetylenic chemotype of metabotropic glutamate 5 (mGlu5) receptor negative allosteric modulators” (Eur J Med Chem, 2017).

What follows are compounds tested against Metabotropic glutamate receptor 5 (Homo sapiens, UniProt P41594) (assay: Displacement of [3H]M-MPEP from mGluR5 (unknown origin) at 1 uM measured after 60 mins relative to control).
Chain of Metabotropic glutamate receptor 5 (P41594 21-1212 limits assumed): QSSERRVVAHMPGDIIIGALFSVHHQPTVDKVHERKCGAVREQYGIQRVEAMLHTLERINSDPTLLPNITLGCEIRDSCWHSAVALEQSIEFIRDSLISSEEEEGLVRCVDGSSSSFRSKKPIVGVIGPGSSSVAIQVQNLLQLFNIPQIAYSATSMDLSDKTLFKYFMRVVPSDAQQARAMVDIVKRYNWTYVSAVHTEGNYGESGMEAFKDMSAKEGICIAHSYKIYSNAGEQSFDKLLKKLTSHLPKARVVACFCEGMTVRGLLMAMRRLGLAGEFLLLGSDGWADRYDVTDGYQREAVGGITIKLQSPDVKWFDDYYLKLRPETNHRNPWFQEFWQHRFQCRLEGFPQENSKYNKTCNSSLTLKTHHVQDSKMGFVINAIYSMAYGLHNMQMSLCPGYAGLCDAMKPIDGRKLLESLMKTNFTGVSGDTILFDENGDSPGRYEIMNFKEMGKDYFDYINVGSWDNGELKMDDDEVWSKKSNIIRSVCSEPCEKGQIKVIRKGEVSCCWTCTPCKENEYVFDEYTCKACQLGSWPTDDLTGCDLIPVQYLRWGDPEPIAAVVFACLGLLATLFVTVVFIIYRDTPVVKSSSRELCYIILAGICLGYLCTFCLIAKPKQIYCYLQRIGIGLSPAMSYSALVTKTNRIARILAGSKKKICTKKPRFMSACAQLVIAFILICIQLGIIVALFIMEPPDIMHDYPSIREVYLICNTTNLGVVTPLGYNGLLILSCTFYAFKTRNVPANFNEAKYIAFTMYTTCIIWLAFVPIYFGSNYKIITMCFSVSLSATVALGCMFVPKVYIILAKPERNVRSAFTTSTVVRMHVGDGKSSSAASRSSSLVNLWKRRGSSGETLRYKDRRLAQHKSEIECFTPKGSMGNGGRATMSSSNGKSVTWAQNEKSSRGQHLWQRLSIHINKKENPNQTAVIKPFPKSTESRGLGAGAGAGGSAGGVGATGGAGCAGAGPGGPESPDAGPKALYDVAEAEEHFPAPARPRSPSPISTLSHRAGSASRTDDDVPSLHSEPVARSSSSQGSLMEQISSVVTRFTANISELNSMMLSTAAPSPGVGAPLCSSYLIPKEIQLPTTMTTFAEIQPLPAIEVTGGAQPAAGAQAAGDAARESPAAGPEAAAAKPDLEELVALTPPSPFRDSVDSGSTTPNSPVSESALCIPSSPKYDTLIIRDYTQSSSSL
Summary of the method: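 Rat cerebrocortical membranes or membranes from A18 cells expressing human mGlu5a, incubated with [³H]M-MPEP and test compound at 1 µM in 50 mM Tris pH 7.6 with 2 mM MgCl₂ and 2 mM CaCl₂, 60 min at 25°C. Non-specific binding was taken with […]. Result is % displacement, run in duplicate or triplicate.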
`O=S(=O)(c1ccc(F)c(F)c1)c1cnc2c(F)cccc2c1N1CCOCC1` was tested, and the inhibition was 57%.
Compound `CC1CCN(c2c(S(=O)(=O)c3ccc(Cl)cc3)cnc3cc(F)ccc23)CC1` has an inhibition of 90%.
`NS(=O)(=O)N1CCN(c2c(S(=O)(=O)c3cc(F)cc(F)c3)cnc3cc(F)ccc23)CC1` gave an inhibition of 6.4%.
`Cc1ccc(S(=O)(=O)c2cnc3cc(F)ccc3c2N2CCC(C)CC2)cc1F` showed an inhibition of 89%.
`O=S(=O)(c1ccc(F)c(Cl)c1)c1cnc2cc(Cl)ccc2c1N1CCOCC1` gave an inhibition of 83%.
In the case of `COc1ccc(S(=O)(=O)c2cnc3cc(F)ccc3c2N2CCC(C)CC2)cc1`, the inhibition is reported as 90%.
`COc1cccc(S(=O)(=O)c2cnc3cc(F)ccc3c2N2CCOCC2)c1` showed an inhibition of 72%.
For `CC1CCN(c2c(S(=O)(=O)c3ccc(F)c(F)c3)cnc3c(F)cccc23)CC1`, the inhibition was 93%.
`NC(=O)C1CCN(c2c(S(=O)(=O)c3ccccc3)cnc3ccccc23)CC1` showed an inhibition of 24.8%.
Work on `O=S(=O)(c1cccc(Cl)c1)c1cnc2ccc(Cl)cc2c1N1CCOCC1` yielded an inhibition of 24%.
`Cc1ccc(S(=O)(=O)c2cnc3cc(F)ccc3c2N2CCC(C)CC2)cc1Cl` was tested, and the inhibition was 93%.
For `COc1ccc(S(=O)(=O)c2cnc3ccc(F)cc3c2N2CCOCC2)cc1OC`, the inhibition was -5%.
`COc1ccc(S(=O)(=O)c2cnc3ccc(Cl)cc3c2N2CCOCC2)cc1OC` gave an inhibition of -2%.
`O=S(=O)(c1ccc(Cl)c(Cl)c1)c1cnc2ccc(F)cc2c1N1CCOCC1` gave an inhibition of 68%.
`CC1CCN(c2c(S(=O)(=O)c3ccc(Cl)c(Cl)c3)cnc3cc(Cl)ccc23)CC1` gave an inhibition of 89%.
`COc1ccc2ncc(S(=O)(=O)c3cc(F)cc(F)c3)c(N3CCOCC3)c2c1` was tested, and the inhibition was 3%.
`Cc1ccc(S(=O)(=O)c2cnc3ccc(Cl)cc3c2N2CCOCC2)cc1Cl` was tested, and the inhibition was 53%.
`Cc1ccc2ncc(S(=O)(=O)c3ccc(F)c(Cl)c3)c(N3CCOCC3)c2c1` showed an inhibition of 73%.
With `CC1CCN(c2c(S(=O)(=O)c3cc(Cl)cc(Cl)c3)cnc3cc(Cl)ccc23)CC1` the inhibition was 93%.
`Cc1cc(C)cc(S(=O)(=O)c2cnc3ccc(Cl)cc3c2N2CCOCC2)c1` gave an inhibition of 14%.
`CC1CCN(c2c(S(=O)(=O)c3ccc(Cl)c(Cl)c3)cnc3c(F)cccc23)CC1` gave an inhibition of 95%.
Compound `COc1ccc2ncc(S(=O)(=O)c3cc(C)cc(C)c3)c(N3CCC(C)CC3)c2c1` has an inhibition of 79%.
Compound `CC1CCN(c2c(S(=O)(=O)c3cc(F)cc(F)c3)cnc3ccc(Cl)cc23)CC1` has an inhibition of 93%.
`CC1CCN(c2c(S(=O)(=O)c3ccc(Cl)cc3)cnc3ccc(F)cc23)CC1` showed an inhibition of 80%.
With `COc1ccc(S(=O)(=O)c2cnc3c(F)cccc3c2N2CCOCC2)cc1` the inhibition was 33%.
`CC1CCN(c2c(S(=O)(=O)c3ccc(C#N)cc3)cnc3cc(Cl)ccc23)CC1` gave an inhibition of 70%.
Work on `COc1ccc2ncc(S(=O)(=O)c3cccc(F)c3)c(N3CCOCC3)c2c1` yielded an inhibition of -3%.
For `N#Cc1ccc(S(=O)(=O)c2cnc3ccc(F)cc3c2N2CCOCC2)cc1`, the inhibition was -3%.
`Cc1ccc2ncc(S(=O)(=O)c3ccc(C#N)cc3)c(N3CCC(C)CC3)c2c1` was tested, and the inhibition was 55%.
With `CC1CCN(c2c(S(=O)(=O)c3cccc(C#N)c3)cnc3ccc(F)cc23)CC1` the inhibition was 93%.
`Cc1ccc2ncc(S(=O)(=O)c3ccc(C#N)cc3)c(N3CCOCC3)c2c1` gave an inhibition of 48%.
Compound `COc1ccc(S(=O)(=O)c2cnc3ccc(C)cc3c2N2CCC(C)CC2)cc1Cl` has an inhibition of 93%.
Compound `N#Cc1cccc(S(=O)(=O)c2cnc3ccc(Cl)cc3c2N2CCOCC2)c1` has an inhibition of 20%.
Work on `CC1CCN(c2c(S(=O)(=O)c3ccc(C#N)cc3)cnc3cc(F)ccc23)CC1` yielded an inhibition of 83%.
For `Cc1ccc2ncc(S(=O)(=O)c3ccc(Cl)cc3)c(N3CCC(C)CC3)c2c1`, the inhibition was 79%.
`Cc1ccc2ncc(S(=O)(=O)c3cc(Cl)cc(Cl)c3)c(N3CCC(C)CC3)c2c1` was tested, and the inhibition was 75%.
Work on `Cc1ccc(S(=O)(=O)c2cnc3ccc(Cl)cc3c2N2CCC(C)CC2)cc1` yielded an inhibition of 95%.
With `COc1ccc(S(=O)(=O)c2cnc3cc(F)ccc3c2N2CCOCC2)cc1Cl` the inhibition was 53%.
For `CC1CCN(c2c(S(=O)(=O)c3cccc(F)c3)cnc3c(F)cccc23)CC1`, the inhibition was 62%.
With `Cc1ccc(S(=O)(=O)c2cnc3ccc(C)cc3c2N2CCOCC2)cc1` the inhibition was 66%.
In the case of `Cc1ccc2ncc(S(=O)(=O)c3cccc(C#N)c3)c(N3CCOCC3)c2c1`, the inhibition is reported as 58%.
Compound `COc1ccc(S(=O)(=O)c2cnc3cc(Cl)ccc3c2N2CCOCC2)cc1Cl` has an inhibition of 62%.
`COc1cccc(S(=O)(=O)c2cnc3ccc(C)cc3c2N2CCOCC2)c1` was tested, and the inhibition was 65%.
`N#Cc1ccc(S(=O)(=O)c2cnc3cc(Cl)ccc3c2N2CCOCC2)cc1` gave an inhibition of 2%.
In the case of `Cc1cc(C)cc(S(=O)(=O)c2cnc3ccc(F)cc3c2N2CCOCC2)c1`, the inhibition is reported as 43%.
`COc1cccc(S(=O)(=O)c2cnc3ccc(Cl)cc3c2N2CCOCC2)c1` showed an inhibition of 28%.
For `Cc1ccc2ncc(S(=O)(=O)c3cc(F)cc(F)c3)c(N3CCOCC3)c2c1`, the inhibition was 34%.
`CC1CCN(c2c(S(=O)(=O)c3ccc(F)cc3)cnc3ccc(Cl)cc23)CC1` was tested, and the inhibition was 89%.
`COc1ccc(S(=O)(=O)c2cnc3cc(Cl)ccc3c2N2CCC(C)CC2)cc1Cl` showed an inhibition of 93%.
`COc1ccc(S(=O)(=O)c2cnc3ccc(C)cc3c2N2CCOCC2)cc1` was tested, and the inhibition was 26%.
`COc1ccc2ncc(S(=O)(=O)c3cc(Cl)cc(Cl)c3)c(N3CCC(C)CC3)c2c1` showed an inhibition of 87%.
`O=S(=O)(c1cc(Cl)cc(Cl)c1)c1cnc2c(F)cccc2c1N1CCOCC1` was tested, and the inhibition was 77%.
`N#Cc1cccc(S(=O)(=O)c2cnc3cc(F)ccc3c2N2CCSCC2)c1` showed an inhibition of 80.9%.
Work on `O=S(=O)(c1cccc(F)c1)c1cnc2cc(F)ccc2c1N1CCOCC1` yielded an inhibition of 4 to 4.1%.
In the case of `CC1CCN(c2c(S(=O)(=O)c3cc(Cl)cc(Cl)c3)cnc3cc(F)ccc23)CC1`, the inhibition is reported as 87%.
`CC1CCN(c2c(S(=O)(=O)c3cccc(F)c3)cnc3ccc(Cl)cc23)CC1` gave an inhibition of 58%.
Work on `COc1cccc(S(=O)(=O)c2cnc3ccc(OC)cc3c2N2CCC(C)CC2)c1` yielded an inhibition of 0%.
In the case of `CC1CCN(c2c(S(=O)(=O)c3cccc(F)c3)cnc3cc(Cl)ccc23)CC1`, the inhibition is reported as 5.6 to 96%.
With `COc1ccc2ncc(S(=O)(=O)c3cccc(F)c3)c(N3CCC(C)CC3)c2c1` the inhibition was 68%.
Compound `O=S(=O)(c1cc(Cl)cc(Cl)c1)c1cnc2cc(Cl)ccc2c1N1CCOCC1` has an inhibition of 85%.
`COc1ccc(S(=O)(=O)c2cnc3ccc(OC)cc3c2N2CCC(C)CC2)cc1` showed an inhibition of 41%.
In the case of `COc1cccc(S(=O)(=O)c2cnc3ccc(Cl)cc3c2N2CCC(C)CC2)c1`, the inhibition is reported as 87%.
`COc1cccc(S(=O)(=O)c2cnc3cc(F)ccc3c2N2CCC(C)CC2)c1` was tested, and the inhibition was 90%.
`Cc1cc(C)cc(S(=O)(=O)c2cnc3ccc(C)cc3c2N2CCC(C)CC2)c1` showed an inhibition of 80%.
Compound `O=S(=O)(c1cccc(Cl)c1)c1cnc2cc(Cl)ccc2c1N1CCOCC1` has an inhibition of 81%.
With `Cc1cc(C)cc(S(=O)(=O)c2cnc3ccc(F)cc3c2N2CCC(C)CC2)c1` the inhibition was 83%.
With `COc1ccc2ncc(S(=O)(=O)c3ccc(OC)c(OC)c3)c(N3CCOCC3)c2c1` the inhibition was 1%.
`Cc1ccc2ncc(S(=O)(=O)c3ccc(F)cc3)c(N3CCOCC3)c2c1` gave an inhibition of 18%.
`CC1CCN(c2c(S(=O)(=O)c3cc(Cl)cc(Cl)c3)cnc3ccc(Cl)cc23)CC1` was tested, and the inhibition was 88%.
For `O=S(=O)(c1cc(F)cc(F)c1)c1cnc2cc(Cl)ccc2c1N1CCOCC1`, the inhibition was 67%.
`Cc1ccc(S(=O)(=O)c2cnc3cc(Cl)ccc3c2N2CCOCC2)cc1F` showed an inhibition of 38%.
`COc1ccc2ncc(S(=O)(=O)c3ccccc3)c(N3CCOCC3)c2c1` was tested, and the inhibition was 65%.
`COc1ccc2ncc(S(=O)(=O)c3ccc(Cl)cc3)c(N3CCC(C)CC3)c2c1` was tested, and the inhibition was 91%.
In the case of `Cc1ccc(S(=O)(=O)c2cnc3cc(F)ccc3c2N2CCOCC2)cc1Cl`, the inhibition is reported as 84%.
`O=S(=O)(c1ccc(F)cc1)c1cnc2c(F)cccc2c1N1CCOCC1` was tested, and the inhibition was 34%.
Compound `O=S(=O)(c1ccc(F)c(Cl)c1)c1cnc2ccc(F)cc2c1N1CCOCC1` has an inhibition of 58%.
Work on `Cc1ccc(S(=O)(=O)c2cnc3cc(Cl)ccc3c2N2CCOCC2)cc1Cl` yielded an inhibition of 87%.
`O=S(=O)(c1ccccc1)c1cnc2ccccc2c1N1CCCC1` gave an inhibition of 7.1%.
Compound `COc1cccc(S(=O)(=O)c2cnc3cc(Cl)ccc3c2N2CCOCC2)c1` has an inhibition of 70%.
In the case of `CC1CCN(c2c(S(=O)(=O)c3ccc(F)c(F)c3)cnc3ccc(Cl)cc23)CC1`, the inhibition is reported as 72%.
`Cc1ccc(S(=O)(=O)c2cnc3cc(Cl)ccc3c2N2CCC(C)CC2)cc1F` showed an inhibition of 85%.
In the case of `O=S(=O)(c1cc(F)cc(F)c1)c1cnc2cc(F)ccc2c1N1CCOCC1`, the inhibition is reported as 47.8 to 48%.
`Cc1ccc2ncc(S(=O)(=O)c3ccc(Cl)cc3)c(N3CCOCC3)c2c1` showed an inhibition of 89%.
`COc1ccc2ncc(S(=O)(=O)c3ccc(C)c(F)c3)c(N3CCC(C)CC3)c2c1` was tested, and the inhibition was 73%.
Work on `CC1CCN(c2c(S(=O)(=O)c3ccccc3)cnc3ccc(Cl)cc23)CC1` yielded an inhibition of 59%.
`O=S(=O)(c1ccccc1)c1cnc2cc(Cl)ccc2c1N1CCOCC1` was tested, and the inhibition was 5%.
`COc1ccc2ncc(S(=O)(=O)c3cc(Cl)cc(Cl)c3)c(N3CCOCC3)c2c1` gave an inhibition of 23%.
`O=S(=O)(c1cccc(F)c1)c1cnc2cc(F)ccc2c1N1CCSCC1` was tested, and the inhibition was 62.7%.
For `O=S(=O)(c1ccccc1)c1cnc2ccccc2c1N1CCN(c2ccccc2)CC1`, the inhibition was 13.5%.
Work on `CC1CCN(c2c(S(=O)(=O)c3ccc(F)c(F)c3)cnc3cc(Cl)ccc23)CC1` yielded an inhibition of 90%.
`Cc1ccc(S(=O)(=O)c2cnc3cc(Cl)ccc3c2N2CCOCC2)cc1C` showed an inhibition of 87%.
`Cc1ccc2ncc(S(=O)(=O)c3cc(F)cc(F)c3)c(N3CCC(C)CC3)c2c1` showed an inhibition of 72%.
`NS(=O)(=O)N1CCN(c2c(S(=O)(=O)c3cccc(F)c3)cnc3cc(F)ccc23)CC1` gave an inhibition of 1.9%.
`COCC1CCN(c2c(S(=O)(=O)c3cc(F)cc(F)c3)cnc3cc(F)ccc23)CC1` gave an inhibition of 83%.
`Cc1ccc(S(=O)(=O)c2cnc3cc(F)ccc3c2N2CCOCC2)cc1` gave an inhibition of 33%.
Work on `Cc1ccc(S(=O)(=O)c2cnc3ccc(F)cc3c2N2CCC(C)CC2)cc1Cl` yielded an inhibition of 91%.
For `O=S(=O)(c1ccc(Cl)cc1)c1cnc2cc(Cl)ccc2c1N1CCOCC1`, the inhibition was 55%.
With `O=S(=O)(c1ccc(F)c(F)c1)c1cnc2ccc(F)cc2c1N1CCOCC1` the inhibition was 10%.
